Screening results from PubChem BioAssay.
NOD2 RIPK2 PPI: NOD2-RIPK2 binding disruptors in cells, primary screen, fluorescence, CHO cells, BLA complementation; CCF4 ratio; inhibition, % at 4.98 µM; 0.38% of 360,000 active; in the data active means inhibition above about 21%;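 further: 0% = vehicle only and 100% = reference blocker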
TLR4-MyD88 BLA: inhibitors of TLR4-MyD88 association in cells, primary screen, cell-based, HeLa CL3-4, BLA complementation, FRET ratio; Toll-like receptor 4 (Homo sapiens) + Myeloid differentiation primary response protein …; HeLa CL3-4 TLR4/MyD88 BLA complementation; inhibition, % at 8.4 µM; 0.18% of 200,000 active; AID 861, 2007; in the data active means inhibition above about 25%;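 further: 0% = vehicle and 100% = reference inhibitor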
TLR9-MyD88 block: inhibitors of TLR9-MyD88 association in cells, primary screen, cell-based, CHO, BLA complementation, fluorescence. Toll-like receptor 9 (Homo sapiens) + Myeloid differentiation primary response protein …. CCF4 FRET ratio. inhibition, % at 4.98 µM. 0.21% of 340,000 active;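 active means inhibition above the mean over all tested compounds plus 3 SD, cut at about 21% in these data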;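 further: 0% = DMSO only wells and 100% = clavulanate BLA inhibitor control wells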
MC4R ag barr: MC4R agonists recruiting beta-arrestin, primary screen, cell-based, luminescence, agonist arm of biased-ligand search; Melanocortin receptor 4 (Homo sapiens), P32245; U2OS MC4R beta-arrestin complementation; percent of melanotan II response, DMSO zero; activation, % at 8.9 µM; 0.98% of 360,000 active;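 active means activation above a per-plate cutoff, the mean activation of sample wells on that plate plus 3 SD, cut at about 8% in these data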
Target sequence (P32245 whole entry, looked up): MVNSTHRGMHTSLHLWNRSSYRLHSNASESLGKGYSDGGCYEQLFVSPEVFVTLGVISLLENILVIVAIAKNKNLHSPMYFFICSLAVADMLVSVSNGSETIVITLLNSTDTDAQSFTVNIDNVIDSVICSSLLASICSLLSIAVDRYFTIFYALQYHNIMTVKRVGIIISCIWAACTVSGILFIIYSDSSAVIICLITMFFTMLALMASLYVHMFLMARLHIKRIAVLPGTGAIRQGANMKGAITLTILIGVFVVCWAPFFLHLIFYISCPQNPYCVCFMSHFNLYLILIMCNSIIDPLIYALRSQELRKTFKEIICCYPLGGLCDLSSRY
MC4R antagonist: MC4R antagonists of cAMP signaling, primary screen, cell-based, TR-FRET, antagonist arm of biased-ligand search; Melanocortin receptor 4 (Homo sapiens), P32245; MC4R-expressing cells, MTII-stimulated cAMP, LANCE TR-FRET; inhibition, % at 6.5 µM; 0.48% of 360,000 active; AID 540295, 2011;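 active means inhibition above its plate's cutoff, the mean of tested wells on that plate plus 3 SD, cut at about 29% in these data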;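 further: 0% = Melanotan II alone and 100% = Melanotan II plus saturating MCL0020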
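System – human MC4R-expressing U2OS cells · Also added – Melanotan II · Dosing – one concentration, 6.5 µM nominal · Timing – 30-min compound, 1-h challenge, 1-h detection, room temperature · Measured by – Eu-cAMP/anti-cAMP TR-FRET, emission 671 nm · Replicates – singlicate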
MC4R barr conf: MC4R beta-arrestin agonists, retest, confirmation, cell-based, luminescence, U2OS; shares compounds with MC4R ag barr; activation, % at 8.9 µM; 31% of 2,400 active; U2OS MC4R beta-arrestin recruitment; scaled DMSO 0%, Melanotan II 100%;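 active means mean activation across replicates above the hit cutoff set in the earlier primary screen, cut at about 8% in these data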
MOR-DOR barr ag: agonists of MOR-DOR heterodimerization, counter-screen for MC4R biased agonist project, cell-based, luminescence. shares compounds with MC4R ag barr. 5.8% of 2,400 active. AID 602194, 2012. activation, % at 9.2 µM. U2OS PathHunter beta-arrestin, beta-gal luminescence; percent of deltorphin B response, DMSO zero;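 active means mean activation across replicates exceeds the hit threshold derived in the earlier primary screen, cut at about 18% in these data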;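 further: 100% = deltorphin B at 0.9 µM final and 0% = DMSO alone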
NOD2 RIPK2 conf: NOD2-RIPK2 binding disruptors, retest, confirmation, fluorescence, CHO cells, BLA complementation, triplicate; CCF4 FRET; AID 624370, 2012; shares compounds with NOD2 RIPK2 PPI; inhibition, % at 4.98 µM; 70% of 1,200 active;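 active means mean inhibition across replicates above a set limit taken from the earlier primary screen, cut at about 21% in these data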;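 further: 0% = DMSO-only wells and the high end = clavulanate BLA-blocked wells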
BLA counter: counter-screen for NOD2-RIPK2 interaction inhibitors: BLA reporter | shares compounds with NOD2 RIPK2 PPI | CHO BLA reporter, CCF4 FRET ratio, counterscreen | inhibition, % at 4.98 µM | 57% of 1,200 active | AID 624371;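 active means mean inhibition above the low-control mean inhibition plus three low-control SD, cut at about 11% in these data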;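 further: 0% = DMSO only wells and 100% = clavulanate high control wells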
* = called active by the depositor; / = not tested or not shown. The list is not random: actives were taken first. Their share in the collection is about 1.8%.

SMILES	NOD2 RIPK2 PPI	TLR4-MyD88 BLA	TLR9-MyD88 block	MC4R ag barr	MC4R antagonist	MC4R barr conf	MOR-DOR barr ag	others
CCOc1ccc(CCNC(=O)CCNS(=O)(=O)c2ccc3c(c2)CCN3C(C)=O)cc1OCC	5.4	/	-3.6	-1.3	5.2	/	/
CCc1ccc(OCc2nnc(SCC(=O)N3CCN(c4ccccc4)CC3)o2)cc1	-14.2	-1.0	0.3	16.6*	8.7	6.0	19.6*
OC(c1ccc(-c2ccccc2)cc1)c1ncc(-c2ccc(F)cc2)[nH]1 (centres undefined)	-1.1	/	/	10.3*	8.4	6.7	14.8
CC(=O)Nc1cccc(-c2cc(NC(C)=O)c3ncc(-c4cccc(C(F)(F)F)c4)n3c2)c1	-4.8	/	/	4.0	10.9	/	/
CCC(Oc1ccc(Br)cc1)C(=O)N1CCN(c2ncccn2)CC1 (centres undefined)	-8.5	/	-1.4	1.1	-4.9	/	/
COc1ccc(N(C(=O)Cc2cccs2)C(C(=O)NC2CCCC2)c2ccncc2)cc1OC (centres undefined)	-1.0	/	11.3	-1.8	0.3	/	/
CCCCn1c(N)c(N(CCOC)C(=O)C2CC(=O)N(c3ccc(CC)cc3)C2)c(=O)[nH]c1=O (centres undefined)	4.2	/	11.1	-4.3	16.6	/	/
CCOc1ccccc1CNC(=O)C1CCN(c2nnc(C)c3c(C)n(-c4ccc(C)cc4)nc23)CC1	37.1*	/	-5.8	10.0*	2.8	3.9	9.2	NOD2 RIPK2 conf=35.4*;BLA counter=11.6*
O=C(COc1ccccc1)Nc1ccc(OC(F)(F)C(F)F)c(NC(=O)COc2ccccc2)c1	5.8	10.1	8.4	17.2*	-0.3	9.9*	11.7
Cc1ccc(C)c(OCCC(=O)OCC(=O)Nc2ccc(N3CCOCC3)cc2)c1	4.9	/	-0.6	3.3	14.7	/	/
CCn1c2ccccc2c2cc(CNCc3ccc(OC)cc3OC)ccc21	6.0	-7.2	1.4	41.2*	1.6	52.0*	20.5*
O=C(N/N=C/c1cc(Cl)cc(Cl)c1O)c1ccncc1	32.5*	/	18.3	-1.1	12.9	/	/	NOD2 RIPK2 conf=26.0*;BLA counter=26.0*
O=C(Nc1cccc([N+](=O)[O-])c1)c1ccc(-c2ccccc2)cc1	34.0*	16.5	4.2	39.4*	8.5	5.9	24.6*	NOD2 RIPK2 conf=6.5;BLA counter=2.9
COc1cc(/C=C/C(=O)OCC(=O)c2c(N)n(C)c(=O)n(C)c2=O)ccc1OCC#N	1.3	-4.0	-19.2	-1.8	2.0	/	/
OC(c1ccccc1)c1ncc(-c2ccc(Cl)cc2)[nH]1 (centres undefined)	-5.5	/	/	-1.2	-0.9	/	/
O=C(Nc1nc2cc3c(cc2s1)OCO3)c1ccc(N2C(=O)CCC2=O)cc1	22.4*	/	1.4	11.9*	14.9	-0.2	12.5	NOD2 RIPK2 conf=32.1*;BLA counter=30.6*
CC(C)COc1ccc(C(=O)Nc2ccc(NC(=O)c3ccco3)c(Cl)c2)cc1	-2.8	-10.6	-0.8	40.4*	3.4	23.6*	28.0*
Cc1n[nH]c(C)c1S(=O)(=O)N(CC(=O)N1CCc2ccccc21)c1ccc(C(C)C)cc1	3.7	0.6	-2.6	13.0*	-28.4	7.6	6.6
Cc1cccc(N2CCN(C3=NC(=O)/C(=C\c4cn[nH]c4-c4ccccc4)S3)CC2)c1	-8.7	-2.6	-1.3	16.4*	8.6	5.7	5.7
Cc1cccc(C)c1NC(=O)C(c1cccc2ccccc12)n1c(=O)c(-c2cc3ccccc3[nH]2)nc2ccccc21 (centres undefined)	42.0*	/	/	/	/	/	/	NOD2 RIPK2 conf=38.5*;BLA counter=64.5*
Cc1ccc(/C=C2/NC(=O)N(Cc3ccccc3)C2=O)s1	7.0	-1.0	16.5	-0.5	8.4	/	/
N#Cc1ccccc1NC(=O)c1ccc(-c2ccccc2Cl)o1	-11.4	-7.0	-1.0	21.7*	1.4	7.2	6.0
O=C(O)CCC(=O)Nc1nc2nccc(-c3ccccc3)n2n1	-2.2	/	-5.2	1.4	2.2	/	/
COc1cc(C(=O)OCC(=O)NC(=O)NCc2ccccc2)ccc1OC(F)F	2.7	/	-6.0	9.7*	-2.9	3.2	7.8
CCCCNC(=O)COC(=O)c1c2c(nc3ccccc13)CCC2	2.0	/	3.1	-2.3	9.4	/	/
SMILES	NOD2 RIPK2 PPI	TLR4-MyD88 BLA	TLR9-MyD88 block	MC4R ag barr	MC4R antagonist	MC4R barr conf	MOR-DOR barr ag	others
CCOc1ccccc1NC(=O)Cn1nnc(-c2ccc(OCC)c(OCC)c2)n1	-6.2	-6.9	-5.9	9.7*	-1.3	3.2	4.3
CCc1ccc(OCC(=O)NC(NC(=S)Nc2ccccc2C)C(Cl)(Cl)Cl)cc1 (centres undefined)	-3.2	0.5	6.0	-0.3	11.4	/	/
OC(c1cccc(F)c1)c1ncc(-c2ccc(Oc3ccccc3)cc2)[nH]1 (centres undefined)	5.1	/	/	10.1*	17.4	4.4	9.8
Cc1csc(NC(=O)c2cc(-c3ccccc3)nc3ccccc23)n1	-27.8	1.2	2.6	12.3*	-1.9	3.5	7.5
COc1ccc(F)cc1-c1cc(NC(C)=O)c2ncc(-c3cccc(C(F)(F)F)c3)n2c1	-12.9	/	/	19.0*	8.6	14.7*	2.7
O=C(CCN1CCCCO1)N1CCCC(Nc2ccc(F)cc2)C1 (centres undefined)	-9.9	/	-11.3	-0.2	1.0	/	/
COc1ccccc1C(=O)n1nc(-c2ccccc2)nc1NCc1ccco1	30.1*	8.7	20.6	0.6	14.9	/	/	NOD2 RIPK2 conf=10.1;BLA counter=15.9*
O=C(c1ccc(Cl)cc1)C1CCN(C(=O)c2ccc(F)cc2)CC1	1.9	/	-6.3	-1.0	3.0	/	/
O=C(Cc1cccs1)Nc1nnc(SCc2cccc3ccccc23)s1	-0.8	-4.2	4.1	12.2*	3.2	3.1	3.5
